Screening data deposited in PubChem BioAssay by several laboratories.
HDAC3 inhib: HDAC3 deacetylase inhibitors, primary screen, biochemical, fluorescence, cell-free homogeneous. recombinant HDAC3, fluorogenic peptide/trypsin coupled. inhibition, % at 8.3 µM. actives 0.15% (n = 320,000). AID 2718, 2010; in the data active = inhibition above about 26%, passing the limit was not always enough; inconclusive = no clear call, values can overlap the other calls
ALR H2O2 inh: inhibitors of human ALR sulfhydryl oxidase, primary screen, biochemical, H2O2 detection, HRP-luminol luminescence, single point. purified ALR, DTT oxidation. inhibition, % (concentration not given with the values). actives 3.8% (n = 290,000);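 active = mean replicate inhibition above about 79%, with every replicate also reaching it, limit read from the data; inconclusive = only one of the two criteria met; inactive = mean below limit and not every replicate reaching it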
UCH37 inh: inhibitors of human UCH37 deubiquitinase, primary screen, biochemical, Ub-AMC cleavage, fluorescence; actives 0.33% (n = 330,000); AID 588478, 2011; Ubiquitin carboxyl-terminal hydrolase isozyme L5 (Homo sapiens), Q9Y5K5; purified proteasome/UCH37; inhibition, % (no concentration beside the values);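 active = mean inhibition over replicate wells above about 20%, limit read from the data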;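 also: 0% = compound-free wells with enzyme and 100% = wells lacking proteasome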
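Reagent: Ub-AMC substrate; assay system: Proteasome-associated human UCH37 deubiquitinase; controls: no-proteasome and no-compound wells; read-out: % inhibition of Ub-AMC cleavage fluorescence; timing: 30 min preincubation with enzyme, 25 min cleavage at room temperature; signal: AMC fluorescence from Ub-AMC cleavage, excitation 355 nm, emission 460 nm; buffer or medium: Tris-HCl pH 7.4 plus ovalbumin, ATP-MgCl2, DTT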
PfM18AAP inh-1: PfM18AAP inhibitors, malaria aminopeptidase, primary screen, biochemical, QFRET, recombinant enzyme; M18 aspartyl aminopeptidase (Plasmodium falciparum 3D7); H-Glu-NHMec fluorogenic cleavage; inhibition, % at 7.35 µM; actives 1.2% (n = 290,000);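 active = inhibition above the campaign mean inhibition over all tested compounds plus 3 SD, cut at about 28% in these data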;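 also: 0% = plate median of test compound wells and 100% = 2 mM ZnCl2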
Rtt109 HAT inh: inhibitors of C. albicans Rtt109/Vps75 HAT, primary screen, biochemical, ThioGlo CoA-SH fluorescence, plate reader | Histone acetyltransferase RTT109 (Candida albicans (strain SC5314 / ATCC MYA-2876)), … | inhibition, % at 34.9 µM | purified Rtt109/Vps75, 4 h | actives 0.16% (n = 330,000);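 active = inhibition of at least 50% in every replicate; inconclusive = best replicate reaches 50% inhibition but some replicates fall short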
FAS TE block: FAS thioesterase domain inhibitors, primary screen, biochemical, fluorescence intensity, uHTS. Fatty acid synthase (Homo sapiens), P49327. recombinant FAS-TE, OMFH fluorogenic substrate, fluorescence endpoint. inhibition, % at 15 µM. actives 0.67% (n = 360,000). AID 602261, 2012;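 active = compounds whose normalised, plate-corrected inhibition of enzyme fluorescence in the single-dose primary screen is 50% or more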;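 also: 0% = DMSO with enzyme and 100% = substrate without enzyme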
PfM18AAP inh-2: PfM18AAP inhibitors, malaria aminopeptidase, confirmation, biochemical, QFRET, recombinant enzyme, triplicate | shares compounds with PfM18AAP inh-1 | H-Glu-NHMec fluorogenic cleavage | inhibition, % at 7.35 µM | actives 28% (n = 2,400) | AID 2170, 2009;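 active = mean inhibition over replicate wells above the hit cutoff set for the earlier primary screen, cut at about 29% in these data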;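 also: 0% = median of test compound wells and 100% = 2 mM ZnCl2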
CTSL1 counter: cathepsin L1 inhibitors, retest, confirmation, counter-screen for PFM18AAP inhibitor project, biochemical, QFRET, triplicate. purified cathepsin L1, Z-Leu-Arg-MCA fluorescence. inhibition, % at 5.96 µM. shares compounds with PfM18AAP inh-1. 2,400 tested, under 10 active. AID 2178, 2009;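 active = average inhibition across replicates above the hit cutoff set in the earlier primary screen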;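 also: 0% = median of test compound wells and 100% = Z-Phe-Ala-diazomethylketone 1 µM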
Starred values were filed as active, the others as inactive; ? = inconclusive; nt = no result given. Compounds with a hit are over-represented: about 4.6% of the library has one in this group of screens.

SMILES	HDAC3 inhib	ALR H2O2 inh	UCH37 inh	PfM18AAP inh-1	Rtt109 HAT inh	FAS TE block	PfM18AAP inh-2	CTSL1 counter
Cc1ccc(NCc2nnc(SCC(N)=O)o2)c(C)c1	-7	39	-1	-7	-5	-5	nt	nt
S=c1[nH]c(-c2ccccc2)cn1N=Cc1ccc(Br)cc1	nt	nt	-24	nt	nt	nt	nt	nt
NC(Cc1ccc([N+](=O)[O-])cc1)=NOC(=O)c1ccc(Br)cc1	nt	nt	2	nt	nt	nt	nt	nt
CC(CC(=O)Nc1ccc(Cl)c(C(F)(F)F)c1)=NNC(N)=S	nt	nt	4	nt	nt	nt	nt	nt
CCOc1cc(C(=O)Nn2cnnc2)cc(OCC)c1OCC	-3	3	7	35*	-4	-7	24	1
COc1cccc(/C=N/c2sc(Cc3ccccc3)c(C)c2C(N)=O)c1O	-8	12	nt	34*	3	-7	-24	-5
CC(=O)NNc1nc2ccccc2s1	2	43	3	51*	-23	-6	16	2
COc1ccc(Cl)cc1NC(=O)CC(C)=NNC(=O)CCc1ccccc1	nt	nt	-1	nt	nt	nt	nt	nt
C(=N\Nc1ncnc2sc3c(c12)CCC3)/c1ccncc1	-2	20	nt	48*	35	-1	-27	7
Cc1ccc(CNC(=O)Nc2ccc(OC(F)(F)F)cc2)n1C	2	-22	1	23	-5	0	nt	nt
CCOc1cc(C=NN=C(N)N)ccc1OCc1ccc(Cl)cc1	nt	nt	2	nt	nt	nt	nt	nt
CC1(C)Cc2c(sc3ncn4c(=S)[nH]nc4c23)CO1	15	nt	3	43*	11	-2	30*	-1
Oc1cccc(/C=N/N2CCCCC2)c1O	3	99*	nt	45*	5	-7	22	-3
CC(C)C(=O)Nc1sc2c(c1C#N)CCCCC2	-1	-9	4	38*	nt	2	-1	-1
CC(=NNC(=O)c1ccc(Br)o1)C(C)C	nt	nt	-1	nt	nt	nt	nt	nt
CCOc1ccc(C=NNC(=O)Cc2ccccc2)cc1CN1CC2CC(C1)c1cccc(=O)n1C2 (centres undefined)	nt	nt	4	nt	nt	nt	nt	nt
Cc1cccc(C(=O)N2CCCC(Nc3ccc(C)c(C)c3)C2)n1 (centres undefined)	-1	99*	4	-8	7	-3	nt	nt
CCOc1cc(C(=O)NC(=S)Nn2cnnc2)cc(OCC)c1OCC	10	34	3	75*	5	-4	75*	-2
Cc1c(C(=O)Nn2cnnc2)oc2ccccc12	2	1	4	81*	-23	-2	76*	-3
CC(=NN(C)C)C1=C(O)c2ccccc2C1=O	nt	nt	8	nt	nt	nt	nt	nt
O=C(/C=C/c1ccccc1)Nn1cnnc1	5	-6	6	80*	4	-8	70*	1
COC(=O)NN=Cc1ccc(-c2ccccc2Cl)o1	nt	nt	5	nt	nt	nt	nt	nt
CC(=O)C1=C(c2ccccc2)NC(=O)NC1c1ccc(O)c(O)c1 (centres undefined)	13	99*	1	77*	0	-4	71*	-6
COc1ccc(-c2c(C)nc3c(-c4ccccn4)cnn3c2N)cc1	-44	7	-122	38*	-2	1	22	3
O=C(NC1CCCCC1)C1CCCN(S(=O)(=O)c2cnc[nH]2)C1 (centres undefined)	7	-18	3	0	-11	-8	nt	nt
SMILES	HDAC3 inhib	ALR H2O2 inh	UCH37 inh	PfM18AAP inh-1	Rtt109 HAT inh	FAS TE block	PfM18AAP inh-2	CTSL1 counter
O=C(CSc1cn[nH]n1)Nc1cccc(C(=O)O)c1	14	nt	7	54*	81*	-5	12	-6
CCN(CC)C(=O)C(=O)NN=Cc1cccs1	nt	nt	-1	nt	nt	nt	nt	nt
Oc1ccc2c(c1)C1CCCC1(N1CCOCC1)O2 (centres undefined)	-16	36	3	36*	-2	-9	-17	-4
CC(=NNC(=O)C1CC1)c1cccnc1	nt	nt	2	nt	nt	nt	nt	nt
CCOc1ccccc1C=NNc1cnn(Cc2ccccc2)c(=O)c1Cl	nt	nt	-2	nt	nt	nt	nt	nt
CN(C)Cc1c(C(=O)NN=C/C=C/c2ccccc2)nnn1-c1nonc1N	nt	nt	9	nt	nt	nt	nt	nt
O=C(N/N=C/c1cccnc1)c1cc(O)c(O)c(O)c1	5	97*	nt	40*	-5	-7	6	-3
Cc1ccc(NC(=O)NNc2cccc(Cl)n2)cc1	-3	-29	0	53*	0	0	24	-5
CC(=NNC(=O)c1ccc(F)cc1)c1ccc(N2CCOCC2)cc1	nt	nt	8	nt	nt	nt	nt	nt
CCCCCCOc1ccc(N2C(=O)CC(S/C(N)=N/N=C(C)c3cccs3)C2=O)cc1 (centres undefined)	nt	nt	2	nt	nt	nt	nt	nt
COc1ccc(-n2c(SCC(=O)N3CCN(c4ccccc4)CC3)nc3c(c2=O)SCC3)cc1	3	nt	5	-9	13	10	nt	nt
Cc1cc2c(c(=O)n1Cc1cccnc1)C(c1cccs1)C(C#N)=C(N)O2 (centres undefined)	5	10	8	6	0	2	nt	nt
CN1c2ccsc2C(=NNc2ccccc2)CS1(=O)=O	nt	nt	4	nt	nt	nt	nt	nt
CC[C@@]12C(=O)N(c3cccc(F)c3)C(=O)N1[C@H](c1ccc(F)cc1)[C@@H]1C(=O)N(C3CCCCC3)C(=O)[C@@H]12	-7	-14	0	4	0	31	nt	nt
S=c1nc(-c2ccccc2Cl)[nH][nH]1	10	99*	0	49*	-7	-4	2	-1
O=C(CSc1nn(-c2ccccc2)c(=S)s1)Nn1cnnc1	4	-4	4	53*	0	-11	73*	0
CCOC(=O)C1=C(COC(=O)c2sccc2C)NC(=O)NC1C (centres undefined)	0	-7	1	nt	2	-3	nt	nt
NC(=O)C1CCN(C(=O)COc2ccc(Nc3ccccc3)cc2)CC1	8	99*	3	34*	4	-3	-28	0
COC(=O)C1=C(C(=O)c2ccc(C)cc2)C(c2ccc(O)c(OC)c2)n2nnnc2N1 (centres undefined)	6	28	-3	60*	8	-8	-26	-4
CCOC(=O)C(=O)NN=Cc1cccc(Br)c1	nt	nt	0	nt	nt	nt	nt	nt
NS(=O)(=O)c1ccc(NC(=S)NCCc2ccccc2)cc1	6	nt	2	41*	6	1	7	4
O=C(CSc1nnc(SCc2ccc(Cl)cc2)s1)NN=Cc1c(Cl)cccc1Cl	nt	nt	1	nt	nt	nt	nt	nt
